# Compound activity: PubChem BioAssay, Sanford-Burnham Center for Chemical Genomics
# Hits are enriched below; roughly 1.9% of the tested compounds scored in any of these assays.
# APJ antag = antagonists of human APJ apelin receptor; CHO-K1 APJ beta-arrestin complementation, luminescence; inhibition, % at 20 µM; P35414; AID 2521; 330,000 tested, 0.32% active;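 active = inhibition above about 40% at 20 µM, limit read from the data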;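 note: cells challenged with 10 nM apelin-13 agonist together with compound; plate controls were apelin-13 plus DMSO wells for no effect and DMSO wells lacking apelin-13 for full effect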
# APJ ag = activates the human apelin receptor APJ | 330,000 tested, 0.11% active | activation, % at 20 µM | P35414 | CHO-K1 APJ PathHunter beta-arrestin, luminescence; 0% DMSO wells, 100% apelin;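 active = activation more than six SD over the plate average, tested at 20 µM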;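 note: 0% = DMSO alone and 100% = apelin-13 at 10 nM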
#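 Material: engineered CHO-K1 APJ arrestin reporter cells; amount: 1000 CHO-K1 reporter cells seeded per well; incubation: compound stimulation 90 min at 25 °C, detection 60 min; signal: luminescent beta-gal fragment complementation, chemiluminescent substrate; read-out basis: APJ agonist activity; controls: DMSO-only wells as negative, 10 nM Apelin-13 as positive control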
# CXCR6 inh = CXCR6 (human) receptor inhibition | CHO-K1 PathHunter CXCR6 beta-arrestin, luminescence | inhibition, % at 20 µM | 360,000 tested, 0.36% active | AID 602244; in the data active = inhibition above about 34%, passing the limit was not always enough;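 note: antagonist mode with CXCL16 agonist at 10 nM final; 0% = 10 nM CXCL16 with DMSO and 100% = unstimulated wells without agonist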
# EBI2 antag = antagonists of human EBI2 receptor; EBI2 beta-arrestin recruitment, luminescence, 7a,25-OHC stimulated; inhibition, % at 5 µM; 360,000 tested, 0.81% active; in the data active = inhibition above about 38%;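 note: enzyme fragment complementation signal reports receptor beta-arrestin coupling in cells; 0% = agonist plus DMSO wells and 100% = wells without agonist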
# Target sequence (P32249 whole entry, looked up, the tested form may be a part): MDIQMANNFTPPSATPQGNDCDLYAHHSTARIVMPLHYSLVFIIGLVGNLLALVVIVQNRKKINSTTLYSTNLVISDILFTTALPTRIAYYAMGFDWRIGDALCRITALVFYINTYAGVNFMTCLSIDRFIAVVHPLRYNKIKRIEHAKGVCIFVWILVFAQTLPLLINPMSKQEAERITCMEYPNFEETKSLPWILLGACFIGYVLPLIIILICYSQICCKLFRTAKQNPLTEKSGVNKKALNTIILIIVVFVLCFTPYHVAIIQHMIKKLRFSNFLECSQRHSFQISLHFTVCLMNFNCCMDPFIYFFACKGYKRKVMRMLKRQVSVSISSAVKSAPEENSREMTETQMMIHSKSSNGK
# H9c2 TAG inh = reduces triacylglycerol accumulation in H9c2 cells; Nile Red lipid (TAG) fluorescence; cells loaded with 200 µM oleic acid; inhibition, % at 12.5 µM; 230,000 tested, 0.66% active; AID 651582;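 active = pattern-corrected inhibition of lipid staining of at least 50% with the nuclear-stain viability signal not falling by more than 50%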;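 note: 0% = DMSO wells and 100% = triacsin C control wells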
# CCR6 antagonist = antagonists of human CCR6 receptor; CHO-K1 CCR6 PathHunter beta-arrestin, luminescence, CCL20-stimulated; P51684; 340,000 tested, 0.49% active; inhibition, % at 20 µM;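 active = compounds whose inhibition of the agonist-driven luminescence signal at 20 µM reaches about 50%, limit read from the data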;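 note: cells stimulated with CCL20 at 14 nM final; plate controls were DMSO with CCL20 for no effect and DMSO without agonist for full effect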
# APJ antag confirm = APJ receptor antagonism confirmation | shares compounds with APJ antag | APJ beta-arrestin recruitment, luminescence, antagonist mode | 950 tested, 66% active | inhibition, % at 20 µM; in the data active = inhibition above about 50%
# Numbers without * were called inactive; . = not tested or not shown.
SMILES,APJ antag,APJ ag,CXCR6 inh,EBI2 antag,H9c2 TAG inh,CCR6 antagonist,APJ antag confirm
O=c1c(N=Nc2ccc(O)cc2)c(-c2ccccc2)[nH]n1-c1ccc([N+](=O)[O-])cc1,54.1*,-5.7,37.1,33.7,88.1*,52.0*,42.6
c1ccc(-c2csc(Nc3ncccn3)n2)cc1,-2.7,4.6,-2.1,5.7,.,5.0,.
Cn1cccc1C(C#N)(CC#N)c1cccc(F)c1C#N (centres undefined),18.7,-0.3,4.0,1.0,-0.1,7.0,.
Cc1c(C(=O)Nc2ccccc2)c2ccc(C(F)(F)F)cc2n1O,-17.4,2.8,-18.8,-6.0,1.5,-9.2,.
Cc1[nH]n(-c2ccccc2)c(=O)c1C(C[N+](=O)[O-])c1ccc(F)cc1 (centres undefined),45.0*,1.3,11.2,-16.1,.,16.3,16.4
O=C1C=C(Nc2ccc(Cl)cc2)CC(c2ccco2)C1 (centres undefined),12.6,-3.2,0.4,18.5,2.4,12.9,.
OCCN1C[C@H](O)[C@@H](O)[C@H](O)[C@H]1CO,43.2*,-11.7,.,.,.,.,65.1*
Cc1cc(C)c2c(CN3CCCCC3)cc(=O)oc2c1,42.7*,-0.6,-1.8,5.9,.,17.5,22.4
Cc1ccc(C(=O)Nc2nc(-c3ccccn3)cs2)s1,17.7,-6.5,11.8,-5.4,2.9,25.1,.
Cc1cc(C)c(CN2CCN(C(=O)Cn3cnc4c(OCc5ccccc5)ncnc43)CC2)c(C)c1,0.6,-2.1,5.3,7.9,-3.5,5.7,.
CC1(C(=O)NS(=O)(=O)c2cccs2)CCN1C(=O)c1ccccc1CCc1ccccc1 (centres undefined),.,.,-5.5,4.8,-22.7,.,.
CCOc1cc([N+](=O)[O-])cc(/C=N/NC(=O)c2c(-c3ccccc3)noc2C)c1O,41.2*,-10.6,14.5,12.1,2.7,27.3,24.9
COC(=O)Cc1ccc(NC(=O)c2ccc3c(c2)C(=O)N(Cc2cccnc2)C3=O)cc1,-12.7,-3.4,-0.4,12.0,3.3,4.0,.
O=C1NC[C@@H](CCCCN2C[C@H](Cc3ccc(O)cc3)N(CC3CCCCC3)C(=O)C2=O)N(CC2CCCCC2)C1=O,.,.,-1.5,-2.1,.,.,.
Cc1ccc(N(C)S(=O)(=O)c2c(C)noc2/C=C/N(C)C)cc1,-14.7,2.2,4.5,-8.4,.,8.0,.
COC(=O)c1ccc(-c2ncc[nH]2)cc1,1.2,-0.4,-2.0,-4.8,21.3,5.6,.
O=C(CCC(=O)OCC(=O)c1cccc([N+](=O)[O-])c1)Nc1ccccc1Cl,68.3*,-13.1,29.8,11.7,.,61.5*,111.7*
O=C(N/N=C/c1ccc(-c2ccccc2Cl)o1)c1ccccc1,1.0,-2.5,-4.8,4.0,17.5,10.2,.
Cc1cc(C)n(-c2nc(SCCN(C)C)c3c4c(sc3n2)CCCC4)n1,49.2*,-10.9,1.8,-7.6,.,19.1,37.5
COC(=O)C1NN=C(C(=O)c2ccccc2)C1c1ccccc1 (centres undefined),19.1,-2.1,-2.9,-3.0,.,13.1,.
Cc1cccc2c1N(CCCOc1ccccc1)C(=O)C2=O,44.4*,-4.9,-0.5,11.5,.,38.8,75.7*
COc1ccc(NC(=O)COC(=O)CCc2nc3ccccc3c(=O)[nH]2)c(OC)c1,40.5*,2.3,-0.6,-8.4,-13.0,-0.8,31.3
Cc1cc(C)c(NC(=O)COC(=O)c2cccc3c2C(=O)c2ccccc2C3=O)c(C)c1,-11.0,5.7,-0.9,14.6,-4.9,15.3,.
COc1ccccc1NCC(=O)c1ccc(Cl)cc1,72.2*,-15.8,37.9,-2.7,.,71.0*,110.4*
CCN1C=C(Cc2cccs2)C2=C(C1)C(c1cccs1)C(C#N)=C(N)O2 (centres undefined),40.8*,-4.4,8.9,5.7,9.6,32.5,-14.5
CC[C@]12c3[nH]c4ccc(Cl)cc4c3CCN1C(=O)[C@@H](CC(=O)NC/C=C(\C)CCC=C(C)C)C[C@@H]2C(=O)N1CCN(C(=O)C2CC2)CC1,.,.,-5.7,35.2,37.1,9.9,.
CCCCCCCc1ccc(C2NC(=S)NC3=C2C(=O)c2ccccc23)cc1 (centres undefined),56.2*,-5.0,.,.,.,13.0,23.2
